Measurements taken from ChEMBL document CHEMBL1255327, “Carbapenem-resistant Acinetobacter baumannii isolates from Tunisia producing the OXA-58-like carbapenem-hydrolyzing oxacillinase OXA-97” (2008).
Converted amounts (≈) assume the structure as drawn.

Assays:
[1] = test system: Acinetobacter baumannii; assay: Antibacterial activity against Acinetobacter baumannii phenotype 1 […]; assay type: functional
Summary of the method: (§1)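 Disk diffusion on Mueller-Hinton agar plates with β-lactam and non-β-lactam antibiotic disks, interpreted per CLSI guidelines.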

[2] = test system: Acinetobacter baumannii; assay: Antibacterial activity against Acinetobacter baumannii phenotype 2 […]; assay type: functional; summary of the method: as §1
[3] = test system: Acinetobacter baumannii; assay: Antibacterial activity against Acinetobacter baumannii MAD […]; assay type: functional
[4] = test system: Escherichia coli; assay: Antibacterial activity against Escherichia coli TOP10 harboring pOXA-58; assay type: functional
[5] = test system: Escherichia coli; assay: Antibacterial activity against Escherichia coli TOP10 harboring pOXA-97; assay type: functional
[6] = test system: Acinetobacter baumannii; assay: Antibacterial activity against Acinetobacter baumannii CIP7010 by disk diffusion method; assay type: functional; summary of the method: as §1
[7] = test system: Acinetobacter baumannii; assay: Antibacterial activity against Acinetobacter baumannii CIP7010 harboring pOXA-97 by disk diffusion method; assay type: functional
Summary of the method: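 Disk diffusion on Mueller-Hinton agar with β-lactam and non-β-lactam disks, per CLSI guidelines. The strain is an electroporation transformant of recipient CIP7010, with clinical isolates A1 and A2 as plasmid donors, selected on Trypticase soy agar containing 50 μg/ml ticarcillin.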

[8] = Antibacterial activity against Escherichia coli DH10B; assay type: functional, Escherichia coli str. K-12 substr. DH10B
[9] = Antibacterial activity against Escherichia coli DH10B harboring pOXA-97; assay type: functional, Escherichia coli str. K-12 substr. DH10B
[10] = test system: Acinetobacter baumannii; assay: Activity of Acinetobacter baumannii phenotype 1 beta-lactamase assessed per mg of protein at 100 uM
Summary of the method: (§2)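 Crude extracts made by sonication from A. baumannii clinical isolates and from E. coli TOP10 recombinants expressing OXA-97 or OXA-58. Specific activity measured against imipenem, meropenem, cephalothin, ceftazidime, oxacillin and benzylpenicillin, each at 100 μM final. Values are means of three independent experiments; standard deviations within 10% of means.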

[11] = test system: Acinetobacter baumannii; assay: Activity of Acinetobacter baumannii MAD beta-lactamase assessed per mg of protein at 100 uM; summary of the method: as §2
[12] = test system: Escherichia coli; assay: Activity of Escherichia coli TOP10 beta-lactamase OXA-58 assessed per mg of protein at 100 uM; summary of the method: as §2
[13] = test system: Escherichia coli; assay: Activity of Escherichia coli TOP10 beta-lactamase OXA-97 assessed as specific activity per mg of protein at 100 uM; summary of the method: as §2

SMILES | MIC [1] | MIC [2] | MIC [3] | MIC [4] | MIC [5] | MIC [6] | MIC [7] | MIC [8] | MIC [9] | Activity [10] | Activity [11] | Activity [12] | Activity [13]
CC(C)(O/N=C(\C(=O)N[C@@H]1C(=O)N2C(C(=O)[O-])=C(C[n+]3ccccc3)CS[C@H]12)c1csc(N)n1)C(=O)O [CEFTAZIDIME] | > 512 µg/mL | > 512 µg/mL | 128 µg/mL (≈ 234 µM) | 0.06 µg/mL (≈ 0.11 µM) | 0.06 µg/mL (≈ 0.11 µM) | 2 µg/mL (≈ 3.66 µM) | 2 µg/mL (≈ 3.66 µM) | 0.06 µg/mL (≈ 0.11 µM) | 0.12 µg/mL (≈ 0.22 µM) | 1 mU/mg | 2 mU/mg | 1.5 mU/mg | 0.5 mU/mg
CC1(C)S[C@@H]2[C@H](NC(=O)[C@H](C(=O)O)c3ccsc3)C(=O)N2[C@H]1C(=O)O [TICARCILLIN] | > 512 µg/mL | 64 µg/mL (≈ 166 µM) | > 512 µg/mL | > 512 µg/mL | > 512 µg/mL | 4 µg/mL (≈ 10.4 µM) | > 512 µg/mL | 4 µg/mL (≈ 10.4 µM) | > 512 µg/mL |  |  |  | 
C[C@H]1[C@H](NC(=O)/C(=N\OC(C)(C)C(=O)O)c2csc(N)n2)C(=O)N1S(=O)(=O)O [AZTREONAM] | 128 µg/mL (≈ 294 µM) | 128 µg/mL (≈ 294 µM) | 32 µg/mL (≈ 73.5 µM) | 0.06 µg/mL (≈ 0.138 µM) | 0.12 µg/mL (≈ 0.276 µM) | 64 µg/mL (≈ 147 µM) | 64 µg/mL (≈ 147 µM) | 0.12 µg/mL (≈ 0.276 µM) | 0.06 µg/mL (≈ 0.138 µM) |  |  |  | 
C[C@@H](O)[C@H]1C(=O)N2C(C(=O)O)=C(SCCNC=N)C[C@H]12 [IMIPENEM ANHYDROUS] | 32 µg/mL (≈ 107 µM) | 16 µg/mL (≈ 53.4 µM) | 32 µg/mL (≈ 107 µM) | 2 µg/mL (≈ 6.68 µM) | 2 µg/mL (≈ 6.68 µM) | 0.25 µg/mL (≈ 0.835 µM) | 2 µg/mL (≈ 6.68 µM) | 0.06 µg/mL (≈ 0.2 µM) | 1 µg/mL (≈ 3.34 µM) | 5.2 mU/mg | 4.5 mU/mg | 3 mU/mg | 4 mU/mg
CO/N=C(\C(=O)N[C@@H]1C(=O)N2C(C(=O)[O-])=C(C[N+]3(C)CCCC3)CS[C@H]12)c1csc(N)n1 [CEFEPIME] | 64 µg/mL (≈ 133 µM) | 256 µg/mL (≈ 533 µM) | 256 µg/mL (≈ 533 µM) | 0.06 µg/mL (≈ 0.125 µM) | 0.06 µg/mL (≈ 0.125 µM) | 1 µg/mL (≈ 2.08 µM) | 1 µg/mL (≈ 2.08 µM) | 0.06 µg/mL (≈ 0.125 µM) | 0.12 µg/mL (≈ 0.25 µM) |  |  |  | 
